The results in this text go back to ChEMBL document CHEMBL4118255, “Synthesis and antibacterial evaluation of novel 11-O-aralkylcarbamoyl-3-O-descladinosylclarithromycin derivatives” (2018).

≈ marks a conversion by molar mass, not a printed value. A value given as a limit tells only on which side of the number the result lay.

What all share (type): functional
Assay [1] concerns Staphylococcus aureus. Briefly: Antibacterial activity against erythromycin-susceptible Staphylococcus aureus ATCC 25923 after 24 hrs by […]. The conditions noted are these: ATCC 25923, 24 h.
The test system of the next assay is Escherichia coli. Nature of the assay: Antibacterial activity against penicillin-susceptible Escherichia coli ATCC 25922 incubated for 24 hrs by […]. The conditions noted are these: ATCC 25922, 24 h.
The test system of assay [2] is Streptococcus pyogenes. Nature of the assay: Antibacterial activity against erythromycin-susceptible Streptococcus pyogenes after 24 hrs […].
Another assay has as its system Pseudomonas aeruginosa. Nature of the assay: Antibacterial activity against penicillin-susceptible Pseudomonas aeruginosa ATCC 27853 incubated for 24 hrs by […]. The conditions noted are these: ATCC 27853, 24 h.
Another assay concerns Bacillus subtilis. Nature of the assay: Antibacterial activity against erythromycin-susceptible Bacillus subtilis ATCC 9372 after 24 hrs by tube-dilution method. The conditions noted are these: ATCC 9372, 24 h. The gist of the method: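 MIC by standard NCCLS broth microdilution. Reference macrolides clarithromycin and azithromycin run alongside.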
In assay [3] the test system is Staphylococcus aureus. Briefly: Antibacterial activity against methicillin-resistant Staphylococcus aureus ATCC 43300 after 24 hrs by tube-dilution method. The conditions noted are these: ATCC 43300, 24 h. The gist of the method:
(§1)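 MIC determined by the NCCLS-recommended standard broth microdilution method against erythromycin-resistant S. pneumoniae strains (A22072 mef, B1 erm, AB11 erm plus mef) and methicillin-resistant S. aureus ATCC43300.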

Assay [4] relates to Streptococcus pneumoniae. Briefly: Antibacterial activity against erythromycin-resistant Streptococcus pneumoniae B1 harboring ermB gene after 24 hrs by tube-dilution method. The conditions noted are these: B1, 24 h. In a few lines: as §1
Assay [5] deals with Streptococcus pneumoniae. Nature of the assay: Antibacterial activity against erythromycin-resistant Streptococcus pneumoniae A22072 harboring mefA gene after 24 hrs by […]. The conditions noted are these: A22072, 24 h.
In assay [6] the test system is Streptococcus pneumoniae. Briefly: Antibacterial activity against erythromycin-resistant Streptococcus pneumoniae AB11 harboring ermB and mefA genes after 24 hrs by tube-dilution method. The conditions noted are these: AB11, 24 h. The gist of the method:
as §1

For assay [7], the system named is Streptococcus pyogenes. Nature of the assay: Antibacterial activity against erythromycin-resistant Streptococcus pyogenes R1 after 24 hrs by tube-dilution method. The conditions noted are these: R1, 24 h.

In general, MIC refers to the smallest concentration in the dilution series that meets the test's criterion for growth inhibition. Higher therefore signals a need for much substance. `CC[C@H]1OC(=O)[C@H](C)C(=O)[C@H](C)[C@@H](O[C@@H]2O[C@H](C)C[C@H](N(C)C)[C@H]2O)[C@](C)(OC)C[C@@H](C)C(=O)/C(C)=C/[C@]1(C)O`: the MIC against Staphylococcus aureus [1] was above 128 µg/mL; in the assay with Escherichia coli, above 128 µg/mL; against Streptococcus pyogenes [2], above 16 µg/mL; in the assay with Pseudomonas aeruginosa it was 64 µg/mL (≈ 112 µM); in the assay with Bacillus subtilis, 128 µg/mL (≈ 225 µM); against Staphylococcus aureus [3], above 128 µg/mL. Besides, the MIC in the assay on Streptococcus pneumoniae [4] is above 128 µg/mL; against Streptococcus pneumoniae [5] it was 64 µg/mL (≈ 112 µM); against Streptococcus pneumoniae [6], above 128 µg/mL; against Streptococcus pyogenes [7] it was above 128 µg/mL.

As for `CC[C@H]1OC(=O)[C@H](C)[C@@H](OC(=O)Cc2cccnc2)[C@H](C)[C@@H](O[C@@H]2O[C@H](C)C[C@H](N(C)C)[C@H]2O)[C@](C)(OC)C[C@@H](C)C(=O)/C(C)=C/[C@]1(C)O`, the MIC was 1 µg/mL (≈ 1.45 µM) with Staphylococcus aureus [1]; 128 µg/mL (≈ 185 µM) against Escherichia coli; 0.25 µg/mL (≈ 0.362 µM) against Streptococcus pyogenes [2]; 128 µg/mL (≈ 185 µM) against Pseudomonas aeruginosa; 1 µg/mL (≈ 1.45 µM) in the assay on Bacillus subtilis; 128 µg/mL (≈ 185 µM) against Staphylococcus aureus [3]. In addition, the MIC against Streptococcus pneumoniae [4] came to 32 µg/mL (≈ 46.3 µM); in the assay on Streptococcus pneumoniae [5] it was 1 µg/mL (≈ 1.45 µM); in the assay on Streptococcus pneumoniae [6], 16 µg/mL (≈ 23.2 µM); in the assay with Streptococcus pyogenes [7], 128 µg/mL (≈ 185 µM).

Take `CC[C@H]1OC(=O)[C@H](C)[C@@H](OC(=O)Cc2cccnc2)[C@H](C)[C@@H](O[C@@H]2O[C@H](C)C[C@H](N(C)C)[C@H]2O)[C@](C)(OC)C[C@@H](C)C(=O)[C@H](C)[C@@H](OC(=O)NCCNC(=O)/C=C/c2ccc([N+](=O)[O-])cc2)[C@]1(C)O`: the MIC turned out to be 8 µg/mL (≈ 8.25 µM) with Staphylococcus aureus [1]; 128 µg/mL (≈ 132 µM) in the assay on Escherichia coli; 0.125 µg/mL (≈ 0.129 µM) in the assay with Streptococcus pyogenes [2]; 128 µg/mL (≈ 132 µM) in the assay on Pseudomonas aeruginosa; 4 µg/mL (≈ 4.12 µM) in the assay on Bacillus subtilis; 64 µg/mL (≈ 66 µM) in the assay with Staphylococcus aureus [3]. In addition, the minimal inhibitory concentration (MIC) against Streptococcus pneumoniae [4] was 32 µg/mL (≈ 33 µM); in the assay with Streptococcus pneumoniae [5] it was 1 µg/mL (≈ 1.03 µM); with Streptococcus pneumoniae [6], 8 µg/mL (≈ 8.25 µM); in the assay with Streptococcus pyogenes [7] it was above 128 µg/mL.

Turning to `CC[C@H]1OC(=O)[C@H](C)[C@@H](OC(=O)Cc2cccnc2)[C@H](C)[C@@H](O[C@@H]2O[C@H](C)C[C@H](N(C)C)[C@H]2O)[C@](C)(OC)C[C@@H](C)C(=O)[C@H](C)[C@@H](OC(=O)NCCNC(=O)C#Cc2ccc(C)cc2)[C@]1(C)O`, the MIC against Staphylococcus aureus [1] is 8 µg/mL (≈ 8.54 µM); with Escherichia coli it was above 128 µg/mL; with Streptococcus pyogenes [2], 0.25 µg/mL (≈ 0.267 µM); with Pseudomonas aeruginosa it was above 128 µg/mL; in the assay with Bacillus subtilis it was 2 µg/mL (≈ 2.13 µM); against Staphylococcus aureus [3], 128 µg/mL (≈ 137 µM). Besides, the MIC against Streptococcus pneumoniae [4] is 64 µg/mL (≈ 68.3 µM); in the assay on Streptococcus pneumoniae [5], 1 µg/mL (≈ 1.07 µM); in the assay on Streptococcus pneumoniae [6], 32 µg/mL (≈ 34.1 µM); in the assay on Streptococcus pyogenes [7], above 128 µg/mL.

With `CC[C@H]1OC(=O)[C@H](C)[C@@H](O[C@H]2C[C@@](C)(OC)[C@@H](O)[C@H](C)O2)[C@H](C)[C@@H](O[C@@H]2O[C@H](C)C[C@H](N(C)C)[C@H]2O)[C@](C)(O)C[C@@H](C)CN(C)[C@H](C)[C@@H](O)[C@]1(C)O` [AZITHROMYCIN], the MIC is 0.25 µg/mL (≈ 0.334 µM) in the assay with Staphylococcus aureus [1]; 16 µg/mL (≈ 21.4 µM) against Escherichia coli; 0.03 µg/mL (≈ 0.0401 µM) against Streptococcus pyogenes [2]; 16 µg/mL (≈ 21.4 µM) with Pseudomonas aeruginosa; 0.25 µg/mL (≈ 0.334 µM) in the assay with Bacillus subtilis; above 128 µg/mL against Staphylococcus aureus [3]. The MIC is above 128 µg/mL against Streptococcus pneumoniae [4], 4 µg/mL (≈ 5.34 µM) with Streptococcus pneumoniae [5], above 128 µg/mL in the assay on Streptococcus pneumoniae [6] and above 128 µg/mL with Streptococcus pyogenes [7].

With `CC[C@H]1OC(=O)[C@H](C)[C@@H](O[C@H]2C[C@@](C)(OC)[C@@H](O)[C@H](C)O2)[C@H](C)[C@@H](O[C@@H]2O[C@H](C)C[C@H](N(C)C)[C@H]2O)[C@](C)(OC)C[C@@H](C)C(=O)[C@H](C)[C@@H](O)[C@]1(C)O` [CLARITHROMYCIN], the MIC in the assay with Staphylococcus aureus [1] is 0.25 µg/mL (≈ 0.334 µM); against Escherichia coli, 64 µg/mL (≈ 85.6 µM); in the assay on Streptococcus pyogenes [2], 0.03 µg/mL (≈ 0.0401 µM); in the assay with Pseudomonas aeruginosa, 64 µg/mL (≈ 85.6 µM); in the assay on Bacillus subtilis, 0.25 µg/mL (≈ 0.334 µM); in the assay on Staphylococcus aureus [3], above 128 µg/mL. In addition, the MIC against Streptococcus pneumoniae [4] was above 128 µg/mL; with Streptococcus pneumoniae [5] it was 2 µg/mL (≈ 2.67 µM); with Streptococcus pneumoniae [6], 128 µg/mL (≈ 171 µM); in the assay on Streptococcus pyogenes [7] it was above 128 µg/mL.
